Apaf-1 inh – inhibitors of human Apaf-1 apoptosome, primary screen, biochemical, DEVD-Rh110 fluorescence, uHTS; Apoptotic protease-activating factor 1 (Homo sapiens), O14727; reconstituted apoptosome caspase-3 activity; inhibition, % at 20 µM; actives 0.71% (n = 330,000); active = inhibition of at least 40% at 20 µM;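 also: plate controls were DMSO wells for no effect and DEVD-CHO caspase inhibitor wells for full effect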
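System: Apoptosome proteins | Medium: Hepes pH 7.5 with detergent and BSA | Also added: Cytochrome c trigger plus (Z-DEVD)2-Rh110 caspase-3 substrate | Incubation: 30 min compound preincubation, 50 min activation, room temperature | Detection: Rhodamine 110 fluorescence at Ex 480/Em 540 nm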
UBC13 inh – UBC13 polyubiquitin chain formation inhibitors, primary screen, biochemical, TR-FRET, uHTS; inhibition, % at 20 µM; actives 0.47% (n = 330,000); in the data active = inhibition above about 45%, passing the limit was not always enough; inconclusive = no clear call, values can overlap the other calls
PREPL inhibitor – PREPL enzyme inhibitors, primary screen, biochemical, fluorescence polarization; Prolyl endopeptidase-like (Homo sapiens), Q4J6C6; recombinant PREPL, fluorescence polarization activity-based probe; inhibition, % at 5.96 µM; actives 0.68% (n = 320,000); AID 2751, 2010;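 also: 0% = enzyme with DMSO and 100% = wells lacking enzyme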
Target sequence (Q4J6C6 whole entry, looked up): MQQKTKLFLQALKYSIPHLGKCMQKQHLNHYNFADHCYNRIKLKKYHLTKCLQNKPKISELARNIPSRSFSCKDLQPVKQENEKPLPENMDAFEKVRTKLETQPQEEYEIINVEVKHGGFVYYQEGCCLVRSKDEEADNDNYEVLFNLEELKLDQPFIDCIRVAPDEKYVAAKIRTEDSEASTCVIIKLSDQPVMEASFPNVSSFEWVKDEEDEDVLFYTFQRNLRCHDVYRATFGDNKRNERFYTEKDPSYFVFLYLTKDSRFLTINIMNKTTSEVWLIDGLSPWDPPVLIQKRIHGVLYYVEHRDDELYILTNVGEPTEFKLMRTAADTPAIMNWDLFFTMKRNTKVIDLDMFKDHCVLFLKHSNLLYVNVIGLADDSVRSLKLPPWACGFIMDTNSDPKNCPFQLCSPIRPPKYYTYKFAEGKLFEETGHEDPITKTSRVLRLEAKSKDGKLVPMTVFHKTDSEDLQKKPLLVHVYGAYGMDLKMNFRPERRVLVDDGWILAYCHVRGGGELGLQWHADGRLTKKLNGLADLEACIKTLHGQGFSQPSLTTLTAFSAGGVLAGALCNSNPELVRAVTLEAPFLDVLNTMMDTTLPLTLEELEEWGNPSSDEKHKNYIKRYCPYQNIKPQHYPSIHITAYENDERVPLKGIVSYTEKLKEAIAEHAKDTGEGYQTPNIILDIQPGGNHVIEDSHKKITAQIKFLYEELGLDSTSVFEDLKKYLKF
UCH37 inh – inhibitors of human UCH37 deubiquitinase, primary screen, biochemical, Ub-AMC cleavage, fluorescence; actives 0.33% (n = 330,000); purified proteasome/UCH37; Ubiquitin carboxyl-terminal hydrolase isozyme L5 (Homo sapiens), Q9Y5K5; AID 588478, 2011; inhibition, % (test concentration not listed);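 active = mean inhibition over replicate wells above about 20%, limit read from the data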;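 also: 0% = compound-free wells with enzyme and 100% = wells lacking proteasome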
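Reagent: Ub-AMC substrate; assay system: Proteasome-associated human UCH37 deubiquitinase; controls: no-proteasome and no-compound wells; read-out: % inhibition of Ub-AMC cleavage fluorescence; timing: 30 min preincubation with enzyme, 25 min cleavage at room temperature; signal: AMC fluorescence from Ub-AMC cleavage, excitation 355 nm, emission 460 nm; buffer or medium: Tris-HCl pH 7.4 plus ovalbumin, ATP-MgCl2, DTT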
PREPL inh cf – human PREPL enzyme inhibitors, confirmation, biochemical, fluorescence polarization | actives 67% (n = 2,000) | recombinant PREPL, fluorescence polarization activity probe | shares compounds with PREPL inhibitor | inhibition, % at 5.96 µM;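 also: 0% = protein with DMSO and 100% = wells lacking protein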
Casp3 counter – CASP3 inhibitor validation, counterassay for project on UBE2N polyubiquitination blockers, biochemical, one dose | actives 4% (n = 1,400) | inhibition, % at 20 µM | shares compounds with UBC13 inh | Recombinant caspase-3, Caspase-Glo 3/7 luminescence, 60 min;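 active = mean inhibition across replicates above about 26%, limit read from the data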;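 also: plate controls were DMSO with caspase-3 for no effect and DMSO wells lacking enzyme for full effect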
UBC13 conf – UBC13 polyubiquitination inhibitors, single-point retest, confirmation, biochemical, TR-FRET, single concentration | shares compounds with UBC13 inh | inhibition, % at 10 µM | actives 68% (n = 1,400) | AID 488859, 2010; in the data active = inhibition above about 45%; inconclusive = no clear call, values can overlap the other calls
Apaf-1 inh conf2 – Apaf-1 inhibitors, single-dose retest, confirmation, biochemical, fluorescence, DEVD-Rh110, 20 µM. shares compounds with Apaf-1 inh. reconstituted apoptosome, caspase-3 DEVD-Rh110 fluorescence. inhibition, % at 20 µM. actives 25% (n = 1,800). AID 504614, 2011;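 active = mean inhibition of at least 40% at 20 µM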;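 also: plate controls were DMSO wells for no effect and DEVD-CHO caspase inhibitor control wells for full effect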
Rh110 quench – Rh110 fluorescence interference by putative Apaf-1 inhibitors, confirmation, artefact control for Apaf-1 inhibitor project, biochemical, 20 µM; shares compounds with Apaf-1 inh; quenched caspase reaction; activation (fluorescence interference), % at 20 µM; 1,800 tested, under 10 active; AID 504615, 2011;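 active = signal rise of 40% or more at 20 µM, treated as a fluorescence artifact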
Apaf1 inh interf – fluorescence interference of Apaf-1 inhibitor hits, dose response, artefact control for Apaf-1 inhibitor project | IC50, µM | 460 tested, under 10 active | shares compounds with Apaf-1 inh | fluorescence interference counterscreen, Apaf-1 assay format; call rule not given here
UCH37 reconfirm – retest of human UCH37 deubiquitinase inhibitors, confirmation, biochemical, Ub-AMC cleavage rate, fluorescence. actives 27% (n = 480). inhibition, % at 20 µM. AID 624100, 2012. Proteasome-bound UCH37. shares compounds with UCH37 inh;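 active = average inhibition over replicates above about 50%, so the earlier screening hit is confirmed, limit read from the data; inactive = the rest, counted as false positives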;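 also: based on cleavage rate fitted by regression over a 30 min kinetic read; 0% = proteasome plus Ub-AMC and 100% = Ub-AMC without proteasome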
The depositor's hits bear a star; i = inactive; ? = inconclusive; . = not tested or not shown. Sampled rows, rich in hits. Any-hit rate of the full collection: about 1.5%. Rule as the data show it, unless noted: active = inhibition above about 43%; inactive = the rest.

SMILES | Apaf-1 inh | UBC13 inh | PREPL inhibitor | UCH37 inh | Casp3 counter | UBC13 conf | others
CCCN(CC(=O)Nc1ccccc1OC)C(=O)Cc1ccc2c(c1)CCC2 | 4 | 17 | 5 | 2 | . | .
C#CCOCCOCCOCCNc1nc(N2CCN(C(=O)[C@H](CCCCN)n3cc([C@@H](N)[C@H](C)CC)nn3)CC2)nc(N2CCN(C(=O)[C@H](CCC(=O)O)n3cc([C@@H](N)CCCCN)nn3)CC2)n1 | 47* | 101* | 19 | 3 | -2 | 109* | Apaf-1 inh conf2=-4;Rh110 quench=-2
c1ccc2c(C3CCO3)cccc2c1 (stereo not drawn) | 3 | 5 | -18 | -1 | . | .
CC(=NNc1cc(Cl)nc(C)n1)c1ccc(C)cc1 | . | . | . | 2 | . | .
O=C(NN=C/C=C/c1ccccc1)c1ccccn1 | . | . | . | 11 | . | .
CC[n+]1c(/C=C/c2ccc(OC)c(OC)c2)ccc2ccccc21 | -9 | -28 | 21 | -13 | . | .
C#CCOCCOCCOCCNc1nc(N2CCN(C(=O)CCCCCCCCCCNC(=O)[C@H]([C@@H](C)CC)n3cc(CCCCN=C(N)N)nn3)CC2)nc(N2CCN(C(=O)CCCCCCCCCCNC(=O)[C@H](CCCCN)n3cc(C)nn3)CC2)n1 | 73* | 124* | 45* | . | -4 | 127* | PREPL inh cf=55*;Apaf-1 inh conf2=63*;Rh110 quench=13;Apaf1 inh interf=>100
O=C(C[n+]1ccc(CCSc2ccc(F)cc2)cc1)c1ccccc1 | -2 | 72* | 53* | 5 | 0 | 124* | PREPL inh cf=44*
Cc1ccc(S(=O)(=O)/N=C2/NC(=O)/C(=C/c3cc([N+](=O)[O-])ccc3O)S2)cc1 | 15 | -47 | 16 | . | . | .
COc1cccc(NC(=S)NCc2ccc3c(c2)cc(C)n3C)c1 | . | . | . | 4 | . | .
Cc1ccc(NC2CNC(=O)NC2=O)cc1C (stereo not drawn) | . | . | . | 2 | . | .
CN(C)CCCNC(=O)CC1C[C@H](C(=O)N2CCCCC2)[C@@]2(CCc3ccccc3)c3[nH]c4ccccc4c3CCN2C1=O (stereo partly drawn) | 46* | 47* | 28 | 3 | 0 | 17 | Apaf-1 inh conf2=11;Rh110 quench=0
Cn1c(N2CCCC2)nc2c1c(=O)n(Cc1ccc(F)cc1)c(=O)n2C | -1 | -1 | 7 | 2 | . | .
CC1(c2ccc(OC(F)F)cc2)NC(=O)N(N=Cc2c(O)ccc3ccccc23)C1=O (stereo not drawn) | . | . | . | 2 | . | .
Cc1ccc(OCC(=O)Nc2ccc(N3CCOCC3)cc2)cc1 | -18 | 3 | 45* | 2 | . | . | PREPL inh cf=31
COC(=O)CCC(=O)OC1(C)C(=O)C2=CN(C3CC3)C(c3ccc(OC)cc3)=CC2=C(Br)C1=O (stereo not drawn) | 61* | -58 | 75* | 3 | . | . | PREPL inh cf=69*;Apaf-1 inh conf2=56*;Rh110 quench=1;Apaf1 inh interf=>100
C#CCOCCOCCOCCNc1nc(N2CCN(C(=O)CCCCCCCCCCNC(=O)Cn3cc(C[C@@H](C)O)nn3)CC2)nc(N2CCN(C(=O)CCCCCCCCCCNC(=O)[C@H](CCCN=C(N)N)n3cc(C[C@@H](C)CC)nn3)CC2)n1 | 62* | 124* | 48* | 4 | 3 | 119* | PREPL inh cf=42;Apaf-1 inh conf2=36;Rh110 quench=6
CCC(CNc1cc(OC)cc2cccnc12)NC1CCCCC1 (stereo not drawn) | . | . | 54* | 37* | . | . | PREPL inh cf=44*;UCH37 reconfirm=54*
CC#CCN(Cc1ccco1)C(=O)c1ccc(OC2CCN(Cc3ccccn3)CC2)cc1 | 8 | -19 | 49* | 1 | . | . | PREPL inh cf=13
CCN(CC)c1ccc(C(=O)NN=Cc2ccc(OC)cc2OC)cc1 | . | . | . | -22 | . | .
Oc1ccc(N=Nc2ccccc2-c2nn[nH]n2)c(O)c1 | 12 | -99 | 51* | 27* | . | . | PREPL inh cf=53*;UCH37 reconfirm=26
Cc1ccc(-n2c(-c3ccccc3)cc(C=NNC(=O)CC#N)c2-c2ccccc2)cc1 | . | . | . | -24 | . | .
CC(C)n1cnc2c(NCc3ccccc3)cc(N[C@H](C)CO)cc21 | 97* | -29 | 61* | 2 | . | . | PREPL inh cf=22;Apaf-1 inh conf2=96*;Rh110 quench=5;Apaf1 inh interf=>100
COc1cc(-c2ccc(NC(C)=O)c(OC)c2)ccc1NC(C)=O | -8 | 2 | -3 | 1 | . | .
C#CCOCCOCCOCCNc1nc(N2CCN(C(=O)[C@H](CCCN=C(N)N)n3cc(C(N)[C@@H](C)CC)nn3)CC2)nc(N2CCN(C(=O)[C@H](CCCCN)n3cc([C@@H](N)[C@H](C)CC)nn3)CC2)n1 (stereo partly drawn) | 50* | 95* | 29 | 1 | 1 | 88* | Apaf-1 inh conf2=5;Rh110 quench=6
SMILES | Apaf-1 inh | UBC13 inh | PREPL inhibitor | UCH37 inh | Casp3 counter | UBC13 conf | others
Cn1nc(-c2ccccn2)nc2c(=O)n(C)c(=O)nc1-2 | 98* | -64 | 59* | 97* | . | . | PREPL inh cf=52*;Apaf-1 inh conf2=100*;Rh110 quench=-1;Apaf1 inh interf=>100;UCH37 reconfirm=100*
C#CCOCCOCCOCCNc1nc(N2CCN(C(=O)CCCCCCCCCCNC(=O)[C@H]([C@@H](C)CC)n3cc(CCCCCN)nn3)CC2)nc(N2CCN(C(=O)CCCCCCCCCCNC(=O)[C@H]([C@@H](C)CC)n3cc(CCCCN=C(N)N)nn3)CC2)n1 | 71* | 125* | 63* | 9 | -3 | 128* | PREPL inh cf=57*
CCC(=O)Nc1c(C#N)c2nc3ccccc3nc2n1C1CCCCC1 | -9 | 16 | 5 | -37 | . | .
O=C(COc1ccccc1)NN=Cc1sc(=O)n(Cc2cccc(C(=O)O)c2)c1Cl | . | . | . | 8 | . | .
Nc1ccc(C(=O)NN=Cc2ccccc2)cc1 | . | . | . | 8 | . | .
CC(C)N1CCc2c(sc(NC(=O)c3ccc(S(=O)(=O)N4CCc5ccccc54)cc3)c2C(N)=O)C1 | 46* | 50* | 6 | 1 | 0 | 41 | Apaf-1 inh conf2=3;Rh110 quench=1
COc1cc2nc(Nc3ccc(C)c(Cl)c3)nc(N)c2cc1OC | 45* | 111* | 72* | -29 | 25* | 121* | PREPL inh cf=66*;Apaf-1 inh conf2=35;Rh110 quench=14
CC(CCC(C)C)=NNC(=O)COc1ccccc1-c1ccccc1 | . | . | . | 4 | . | .
O=C(CCC(=O)Nc1ccc(F)cc1)NN=Cc1c[nH]c2ccccc12 | . | . | . | 1 | . | .
CC(=O)N1CCN(c2ccc(NCc3ccco3)cc2)CC1 | -3 | -14 | 8 | 2 | . | .
CC1CCC(C(C)C)C(OC(=O)Cn2c(-c3ccc(Br)cc3)[n+](C)c3ccccc32)C1 (stereo not drawn) | 29 | 55* | 49* | 10 | 1 | 78* | PREPL inh cf=44*

Screening data (PubChem)
